# Screening data as filed in PubChem BioAssay.
# The full list was thinned out, with hits kept by preference.
# ALR inh – blocks human ALR sulfhydryl oxidase activity. P55789. purified ALR, DTT oxidation, H2O2 HRP-luminol luminescence. inhibition, % (no concentration beside the values). actives 3.8% (n = 290,000). AID 485317;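 active = mean replicate inhibition above about 79%, with every replicate also reaching it, limit read from the data; inconclusive = only one of the two criteria met; inactive = mean below limit and not every replicate reaching it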
# Target sequence (P55789 whole entry, looked up): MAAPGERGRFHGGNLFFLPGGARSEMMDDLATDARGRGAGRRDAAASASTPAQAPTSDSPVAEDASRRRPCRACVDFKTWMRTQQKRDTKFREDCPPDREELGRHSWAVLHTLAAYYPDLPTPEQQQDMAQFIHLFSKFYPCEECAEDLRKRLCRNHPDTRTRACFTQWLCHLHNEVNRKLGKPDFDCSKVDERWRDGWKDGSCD
# T cell modulator – T cell immune modulators affecting CD8 T cell-vesicle binding | 2C CD8+ T cell-vesicle binding, flow cytometry; active compounds read low | response (vesicle binding), % at 7 µM | actives 0.068% (n = 330,000) | AID 2052;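 active = response, share of CD8 T cells binding vesicles, and their 90th percentile fluorescence all below set limits, cut at about 80% in these data, passing the limit was not always enough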;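 also: values below 100% mean blocked vesicle binding to the CD8+ T cells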
#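 Also added: QL9-peptide-loaded Drosophila micro-vesicles bearing Ld, ICAM-1 and B7-1; Test system: purified 2C TCR transgenic mouse naive CD8+ T cells; Measured by: cytometric PE anti-B7-1 and Alexa647 anti-CD8 signals after 1% paraformaldehyde fixation; Timing: binding step 1.5 h, 37 °C, antibody labelling 20 min, ice.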
# Glyco luc inh – N-linked glycosylation inhibition | D54 ERlucT glycosylation luciferase reporter, 24 h; percent of 100 nM tunicamycin response | actives 0.23% (n = 360,000) | reporter increase, % at 12.5 µM;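 active = mean luciferase reporter signal, scaled so untreated is 0 and the glycosylation-blocking control 100, at or above a set limit in every replicate; inconclusive = mean reaches the limit but not every replicate does; inactive = mean below the limit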;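 also: luciferase carries N-glycosylation sites so blocking glycosylation raises the light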
# Hits are given with their value; – = inactive; ? = inconclusive; · = no result shown.
SMILES,ALR inh,T cell modulator,Glyco luc inh
COc1ccc(C)cc1Nc1c2c(nc3ccccc13)CCC2,?,–,–
Cc1cc(NC(=O)CSCC(=O)OCC(=O)Nc2ccc(OC(F)F)cc2)no1,–,–,–
CCN(CC)c1ccc(NC(=O)CN2CCN(c3ccc(F)cc3)CC2)cc1,79,–,–
Cc1cccc(-c2n[nH]c(=S)n2/N=C/C=C/c2ccco2)c1,97.2,–,–
Nn1c(SCC(=O)Nc2ccc(Oc3ccccc3)cc2)nnc1C1CC1,–,–,–
O=C(COC(=O)CCC(=O)c1cccs1)Nc1cccc(F)c1,–,–,–
Cc1nonc1NC(=O)CSc1nc(CCC2CCCC2)nc2ccccc12,–,–,–
O=[N+]([O-])c1cc([N+](=O)[O-])c2nonc2c1Nc1ccc(O)cc1,99,–,–
O=C(NC1CCCCC1)c1sc(=S)n2c1[nH]c(=O)c1ccccc12,97,–,–
CN(C)c1ccc(N2C(=O)CC(Nc3ccc(N4CCOCC4)cc3)C2=O)cc1 (configuration not stated),–,–,–
CC(CC(=O)Nc1ccc(Br)cc1F)S(=O)(=O)c1ccc2c(c1)NC(=O)CO2 (configuration not stated),–,–,–
Cc1ccc(C(=O)NCC(=O)Nc2ccncc2)cc1C,–,–,–
COc1cc(/C=C/C(=O)N2CCN(c3n[nH]c(=O)[nH]c3=O)CC2)cc(OC)c1OC,–,–,–
Cc1ccc2[nH]c(C)c(/C=C/c3cc[n+](C)cc3)c2c1,99,–,–
COc1ccc(-c2c(-c3cc(OC)c(OC)c(OC)c3)noc2C)cn1,–,–,30
c1ccc2c(Nc3ccc4c(c3)OCCO4)c3c(nc2c1)CCC3,80.0,–,–
CC1(C(=O)NCc2ccco2)Cc2c(-c3cccc(C(F)(F)F)c3)ccnc2O1 (configuration not stated),·,·,–
CCCCn1c(SCC(=O)NC(C)CC)nc2ccc(N3CCOCC3)cc2c1=O (configuration not stated),–,–,–
CC(=O)Nc1ccc(C(=O)CN2C(=O)NC3(CCOc4ccccc43)C2=O)c(F)c1 (configuration not stated),·,–,–
Cc1ccc(C)c(CC(=O)N2CCCCC2c2cc(C(=O)Nc3cccc(C#N)c3)no2)c1 (configuration not stated),·,·,–
Nc1nc(-c2cc(O)ccc2[N+](=O)[O-])cc(-c2ccccc2)c1[N+](=O)[O-],–,–,–
COc1cccc(CN(C)C(=O)COc2cccc3c2OC(C)(C)C3)c1OC,·,·,–
CC(=O)N1c2ccc(S(=O)(=O)N3CCCC3)cc2CC1C(=O)NCc1ccc(N(C)C)cc1 (configuration not stated),–,–,–
CCc1c(C)nc(SCC(=O)Nc2ccc3c(c2)OCCO3)[nH]c1=O,99,–,–
CN(C)c1ccc(/C=C(/NC(=O)c2ccccc2)C(=O)NCCN2CCOCC2)cc1,99,–,–
SMILES,ALR inh,T cell modulator,Glyco luc inh
Cc1nnc(SCC(=O)N/N=C/c2cc(Cl)c(O)c(Cl)c2)s1,82,–,–
COc1ccc(NCc2nnc(SCC(=O)c3ccc(OC)cc3)o2)cc1,98,–,–
C=CCOc1ccc(CNc2ccc3[nH]c(=O)[nH]c3c2)cc1,99,–,–
CC(=O)N1CCN(c2ccc(NCc3ccc(-c4ccc(Br)cc4)o3)cc2)CC1,–,–,–
O=C(COC(=O)c1ccc(OC(F)F)cc1)NCc1cccs1,–,–,–
COc1ccc(-n2c(-c3ccc(Cl)cc3Cl)n[nH]c2=S)c(OC)c1,–,–,–
Cc1ccc(NC(=O)CCCCCN2C(=O)[C@@H]3Cc4ccccc4CN3C2=O)c(C)c1,–,–,–
CN(C)c1ccc(N=Cc2nc(-c3ccccc3)oc2OC(=O)c2ccccc2)cc1,–,5.7,–
O=C(NNc1ccc(F)cc1F)c1c(F)cccc1Cl,–,–,–
N#CC1(NC(=O)COC(=O)C2=COCCO2)CCCCC1,–,–,–
Cc1cc(C(=O)CN2C(=O)C(=O)N(C3CCCC3)C2=O)c(C)n1CCc1ccc(F)cc1,·,–,–
Cc1cccc(-n2c(O)c(C=Nc3c(C)n(C)n(-c4ccccc4)c3=O)c3ccccc3c2=O)n1,·,–,–
CCCCNC(=O)COC(=O)c1ccccc1F,–,–,–
O=C1CC(Nc2ccc(N3CCOCC3)cc2)C(=O)N1CCc1ccccc1 (configuration not stated),–,–,–
Cc1c(NS(=O)(=O)c2ccc3c(c2)n(C)c(=O)n3C)c(=O)n(-c2ccccc2)n1C,–,–,–
CC(C)Cc1nc2ccccc2[nH]1,–,–,–
Nc1ccc(N2CCN(C(=O)c3ccco3)CC2)cc1,98.9,–,–
Cc1nn(CC(=O)NNC(=S)Nc2ccccc2)c(C)c1[N+](=O)[O-],80,–,–
c1ccc2c(c1)Nc1ccncc1S2,96,–,–
COc1ccc(N2CCN(CC(=O)Nc3ccc(C)c(C)c3)CC2)cc1,98,–,–
COc1ccc(/C=N\Nc2ccc([N+](=O)[O-])cc2[N+](=O)[O-])c(C(=O)O)c1OC,98,–,–
O=C(CSC1=NC2(CCCCCC2)N=C1c1ccccc1)Nc1ccc2c(c1)OCCO2,98.1,–,–
O=C(O)c1ccccc1NS(=O)(=O)c1ccc2c3c(cccc13)C(=O)N2,–,–,–
COC(=O)/C(C#N)=C/c1ccc(OC(=O)c2ccccn2)cc1,–,–,–
CNC(=O)c1cc(C(=O)c2ccc(F)cc2C(F)(F)F)c[nH]1,–,0.0,–
SMILES,ALR inh,T cell modulator,Glyco luc inh
CCOC(=O)c1c(C)oc2cc(Br)c(OC(C)C(=O)OCC)cc12 (configuration not stated),–,–,–
COc1c(C(=O)NNC(=O)c2ccccc2Cl)csc1Br,–,–,–
CN(C)C(=S)Nc1ccc(N2CCOCC2)cc1,99,–,–
O=C(c1ccccc1)C1CN(c2ccccc2)CC1c1ccc(Cl)cc1 (configuration not stated),–,–,–
CCOC(=O)/C(C#N)=C/c1ccc(OC(=O)c2ccccn2)cc1,98,–,–
CN1C(=O)NC(c2ccccc2Cl)C2=C1CC(C)(C)CC2=O (configuration not stated),–,–,–
CC(C)CC1NC(=O)N(CC(=O)Nc2cc(F)ccc2F)C1=O (configuration not stated),–,–,–
Nc1nc(-c2c(Cl)cccc2Cl)no1,·,–,–
COc1ccc(-c2ccc(SCC(=O)Nc3cccc(C(C)=O)c3)nn2)cc1OC,85,–,–
C[n+]1ccc(/C=C/c2c[nH]c3ccc(F)cc23)cc1,–,–,–
CC(=O)c1cccc(NC(=O)CSc2ccc(-c3ccc4c(c3)OCO4)nn2)c1,–,–,–
O=C(c1ccc(Cl)cc1)N1CCCC(C(=O)N2CCN(c3ccccc3)CC2)C1 (configuration not stated),–,–,–
CC1CC(C)CN(C(C(=O)NC2CCCCC2)c2ccnc3ccccc23)C1 (configuration not stated),·,·,–
O=C(NC(=S)Nc1cc([N+](=O)[O-])ccc1O)c1cccnc1,–,–,–
O=C(O)c1cc(NCc2ccc3c(c2)OCO3)ccc1N1CCOCC1,79,–,–
